Source: ChEMBL document CHEMBL4689842, “EUbOPEN Chemogenomics Library wave 1” (2021)
Values joined by “and” are separate entries in the source; they are usually repeats but may differ in a detail not shown here. Equal values may be shown once.

System: HEK-293T
Assay: Multiplex assay against HEK293T;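 as to Population Tubulin-Different-Phenotype (%): share of the cells with healthy nuclei that show this phenotype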
Assay type: toxicity, cell-based
Conditions: human
Outline: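 Live cells were stained at seeding with Hoechst33342, BioTracker Green Microtubule Cytoskeleton Dye, MitoTracker Red and Annexin V Alexa Fluor 680. Following compound addition, they were imaged on a CQ1 microscope at 37°C and 5% CO2 and gated by CellPathfinder machine learning into Hoechst high-intensity objects or normal cells, with normal cells split into healthy, pyknosed or fragmented nuclei and pyknosed cells into mitotic or apoptotic. Tubulin, mitochondrial-mass and membrane-permeability phenotypes are per cents of healthy-nucleus cells.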

[1] = 12 h, 1 µM, compound concentration 1 uM, replicate 1
[2] = 12 h, 1 µM, compound concentration 1 uM, replicate 2
[3] = 12 h, 10 µM, compound concentration 10 uM, replicate 1
[4] = 12 h, 10 µM, compound concentration 10 uM, replicate 2
[5] = 24 h, 1 µM, compound concentration 1 uM, replicate 1
[6] = 24 h, 1 µM, compound concentration 1 uM, replicate 2
[7] = 24 h, 10 µM, compound concentration 10 uM, replicate 1
[8] = 24 h, 10 µM, compound concentration 10 uM, replicate 2
[9] = 48 h, 1 µM, compound concentration 1 uM, replicate 1
[10] = 48 h, 1 µM, compound concentration 1 uM, replicate 2
[11] = 48 h, 10 µM, compound concentration 10 uM, replicate 1
[12] = 48 h, 10 µM, compound concentration 10 uM, replicate 2

`C=CC(=O)Nc1cccc(C(=O)Nc2ccc(Nc3cc(-c4[nH]c(SC)nc4C)ccn3)cc2)c1` was tested, and the “Population Apoptotic (%)” value [1] was 48%, the “Population Fragmented Nuclei (%)” value [1] was 16% and the “Population Healthy Nuclei (%)” value [1] was 29%. For the same compound, the “Population Hoechst High Intensity Objects (%)” value [1] was 14%, the “Population Membrane Permeable-Phenotype (%)” value [1] was 4% and the “Population Mitochondria Different-Phenotype (%)” value [1] was 80%. The “Population Mitotic Cells (%)” value [1] was 51%, the “Population Normal (%)” value [1] was 85% and the “Population Pyknosed Nuclei (%)” value [1] was 54%. For the same compound, the “Population Tubulin-Different-Phenotype (%)” value [1] was 54%, the “Total Cell Count” value [1] was 327 and the “Population Apoptotic (%)” value [2] was 5%. For the same compound, the “Population Fragmented Nuclei (%)” value [2] was 7%, the “Population Healthy Nuclei (%)” value [2] was 45% and the “Population Hoechst High Intensity Objects (%)” value [2] was 5%. The “Population Membrane Permeable-Phenotype (%)” value [2] was 2%, the “Population Mitochondria Different-Phenotype (%)” value [2] was 24% and the “Population Mitotic Cells (%)” value [2] was 94%. For the same compound, the “Population Normal (%)” value [2] was 94%, the “Population Pyknosed Nuclei (%)” value [2] was 47% and the “Population Tubulin-Different-Phenotype (%)” value [2] was 17%. For the same compound, the “Total Cell Count” value [2] was 190, the “Population Apoptotic (%)” value [3] was 48% and the “Population Fragmented Nuclei (%)” value [3] was 18%. For the same compound, the “Population Healthy Nuclei (%)” value [3] was 30%, the “Population Hoechst High Intensity Objects (%)” value [3] was 14% and the “Population Membrane Permeable-Phenotype (%)” value [3] was 20%. The “Population Mitochondria Different-Phenotype (%)” value [3] was 83%, the “Population Mitotic Cells (%)” value [3] was 51% and the “Population Normal (%)” value [3] was 85%. The “Population Pyknosed Nuclei (%)” value [3] was 51%, the “Population Tubulin-Different-Phenotype (%)” value [3] was 70% and the “Total Cell Count” value [3] was 210. The “Population Apoptotic (%)” value [4] was 29%, the “Population Fragmented Nuclei (%)” value [4] was 4% and the “Population Healthy Nuclei (%)” value [4] was 29%. For the same compound, the “Population Hoechst High Intensity Objects (%)” value [4] was 6%, the “Population Membrane Permeable-Phenotype (%)” value [4] was 19% and the “Population Mitochondria Different-Phenotype (%)” value [4] was 34%. For the same compound, the “Population Mitotic Cells (%)” value [4] was 70%, the “Population Normal (%)” value [4] was 93% and the “Population Pyknosed Nuclei (%)” value [4] was 65%. For the same compound, the “Population Tubulin-Different-Phenotype (%)” value [4] was 82%, the “Total Cell Count” value [4] was 240 and the “Population Apoptotic (%)” value [5] was 48%. For the same compound, the “Population Fragmented Nuclei (%)” value [5] was 15%, the “Population Healthy Nuclei (%)” value [5] was 35% and the “Population Hoechst High Intensity Objects (%)” value [5] was 17%. The “Population Membrane Permeable-Phenotype (%)” value [5] was 3%, the “Population Mitochondria Different-Phenotype (%)” value [5] was 58% and the “Population Mitotic Cells (%)” value [5] was 51%. For the same compound, the “Population Normal (%)” value [5] was 82%, the “Population Pyknosed Nuclei (%)” value [5] was 49% and the “Population Tubulin-Different-Phenotype (%)” value [5] was 48%. For the same compound, the “Total Cell Count” value [5] was 365, the “Population Apoptotic (%)” value [6] was 13% and the “Population Fragmented Nuclei (%)” value [6] was 5%. For the same compound, the “Population Healthy Nuclei (%)” value [6] was 64%, the “Population Hoechst High Intensity Objects (%)” value [6] was 1% and the “Population Membrane Permeable-Phenotype (%)” value [6] was 10%. For the same compound, the “Population Mitochondria Different-Phenotype (%)” value [6] was 16%, the “Population Mitotic Cells (%)” value [6] was 86% and the “Population Normal (%)” value [6] was 98%. The “Population Pyknosed Nuclei (%)” value [6] was 30%, the “Population Tubulin-Different-Phenotype (%)” value [6] was 34% and the “Total Cell Count” value [6] was 227. For the same compound, the “Population Apoptotic (%)” value [7] was 48%, the “Population Fragmented Nuclei (%)” value [7] was 20% and the “Population Healthy Nuclei (%)” value [7] was 40%. For the same compound, the “Population Hoechst High Intensity Objects (%)” value [7] was 18%, the “Population Membrane Permeable-Phenotype (%)” value [7] was 5% and the “Population Mitochondria Different-Phenotype (%)” value [7] was 80%. The “Population Mitotic Cells (%)” value [7] was 52%, the “Population Normal (%)” value [7] was 81% and the “Population Pyknosed Nuclei (%)” value [7] was 39%. The “Population Tubulin-Different-Phenotype (%)” value [7] was 72%, the “Total Cell Count” value [7] was 233 and the “Population Apoptotic (%)” value [8] was 31%. For the same compound, the “Population Fragmented Nuclei (%)” value [8] was 5%, the “Population Healthy Nuclei (%)” value [8] was 51% and the “Population Hoechst High Intensity Objects (%)” value [8] was 5%. For the same compound, the “Population Membrane Permeable-Phenotype (%)” value [8] was 19%, the “Population Mitochondria Different-Phenotype (%)” value [8] was 34% and the “Population Mitotic Cells (%)” value [8] was 68%. The “Population Normal (%)” value [8] was 94%, the “Population Pyknosed Nuclei (%)” value [8] was 43% and the “Population Tubulin-Different-Phenotype (%)” value [8] was 81%. The “Total Cell Count” value [8] was 284, the “Population Apoptotic (%)” value [9] was 38% and the “Population Fragmented Nuclei (%)” value [9] was 17%. For the same compound, the “Population Healthy Nuclei (%)” value [9] was 36%, the “Population Hoechst High Intensity Objects (%)” value [9] was 16% and the “Population Membrane Permeable-Phenotype (%)” value [9] was 6%. The “Population Mitochondria Different-Phenotype (%)” value [9] was 34%, the “Population Mitotic Cells (%)” value [9] was 61% and the “Population Normal (%)” value [9] was 83%. For the same compound, the “Population Pyknosed Nuclei (%)” value [9] was 45%, the “Population Tubulin-Different-Phenotype (%)” value [9] was 38% and the “Total Cell Count” value [9] was 393. The “Population Apoptotic (%)” value [10] was 12%, the “Population Fragmented Nuclei (%)” value [10] was 7% and the “Population Healthy Nuclei (%)” value [10] was 78%. The “Population Hoechst High Intensity Objects (%)” value [10] was 2%, the “Population Membrane Permeable-Phenotype (%)” value [10] was 10% and the “Population Mitochondria Different-Phenotype (%)” value [10] was 8%. The “Population Mitotic Cells (%)” value [10] was 87%, the “Population Normal (%)” value [10] was 97% and the “Population Pyknosed Nuclei (%)” value [10] was 13%. For the same compound, the “Population Tubulin-Different-Phenotype (%)” value [10] was 26%, the “Total Cell Count” value [10] was 435 and the “Population Apoptotic (%)” value [11] was 52%. The “Population Fragmented Nuclei (%)” value [11] was 15%, the “Population Healthy Nuclei (%)” value [11] was 43% and the “Population Hoechst High Intensity Objects (%)” value [11] was 14%. For the same compound, the “Population Membrane Permeable-Phenotype (%)” value [11] was 4%, the “Population Mitochondria Different-Phenotype (%)” value [11] was 54% and the “Population Mitotic Cells (%)” value [11] was 47%. For the same compound, the “Population Normal (%)” value [11] was 85%, the “Population Pyknosed Nuclei (%)” value [11] was 40% and the “Population Tubulin-Different-Phenotype (%)” value [11] was 69%. The “Total Cell Count” value [11] was 271, the “Population Apoptotic (%)” value [12] was 25% and the “Population Fragmented Nuclei (%)” value [12] was 8%. For the same compound, the “Population Healthy Nuclei (%)” value [12] was 75%, the “Population Hoechst High Intensity Objects (%)” value [12] was 3% and the “Population Membrane Permeable-Phenotype (%)” value [12] was 19%. The “Population Mitochondria Different-Phenotype (%)” value [12] was 14%, the “Population Mitotic Cells (%)” value [12] was 74% and the “Population Normal (%)” value [12] was 96%. The “Population Pyknosed Nuclei (%)” value [12] was 15%, the “Population Tubulin-Different-Phenotype (%)” value [12] was 64% and the “Total Cell Count” value [12] was 503.
In the case of `COc1ccc(Oc2cc(NCCC(F)(F)F)c3ncc(-c4ccc(C(=O)NC5CC5)c(C)c4)n3n2)c(F)c1F` [BAY-1217389], the “Population Apoptotic (%)” value [3] is reported as 50% and 20%, the “Population Fragmented Nuclei (%)” value [3] is reported as 25% and 12% and the “Population Healthy Nuclei (%)” value [3] is reported as 28% and 63%. For the same compound, the “Population Hoechst High Intensity Objects (%)” value [3] was 20% and 13%, the “Population Membrane Permeable-Phenotype (%)” value [3] was 17% and 25% and the “Population Mitotic Cells (%)” value [3] was 49% and 79%. The “Population Normal (%)” value [3] was 79% and 86%, the “Population Pyknosed Nuclei (%)” value [3] was 46% and 23% and the “Population Tubulin-Different-Phenotype (%)” value [3] was 79% and 68%. For the same compound, the “Total Cell Count” value [3] was 607 and 639, the “Population Apoptotic (%)” value [4] was 21% and 43% and the “Population Fragmented Nuclei (%)” value [4] was 5% and 2%. The “Population Healthy Nuclei (%)” value [4] was 89% and 86%, the “Population Hoechst High Intensity Objects (%)” value [4] was 2% and 5% and the “Population Mitotic Cells (%)” value [4] was 78% and 56%. For the same compound, the “Population Normal (%)” value [4] was 97% and 94%, the “Population Pyknosed Nuclei (%)” value [4] was 5% and 11% and the “Population Tubulin-Different-Phenotype (%)” value [4] was 87% and 95%. For the same compound, the “Total Cell Count” value [4] was 1266 and 966, the “Population Apoptotic (%)” value [7] was 53% and 25% and the “Population Fragmented Nuclei (%)” value [7] was 25% and 9%. For the same compound, the “Population Healthy Nuclei (%)” value [7] was 46% and 80%, the “Population Hoechst High Intensity Objects (%)” value [7] was 18% and 7% and the “Population Membrane Permeable-Phenotype (%)” value [7] was 9% and 24%. For the same compound, the “Population Mitotic Cells (%)” value [7] was 46% and 74%, the “Population Normal (%)” value [7] was 81% and 92% and the “Population Tubulin-Different-Phenotype (%)” value [7] was 84%. The “Total Cell Count” value [7] was 575 and 704, the “Population Fragmented Nuclei (%)” value [8] was 10% and 4% and the “Population Healthy Nuclei (%)” value [8] was 87% and 88%. The “Population Hoechst High Intensity Objects (%)” value [8] was 3% and 6%, the “Population Mitotic Cells (%)” value [8] was 94% and 68% and the “Population Normal (%)” value [8] was 96% and 93%. For the same compound, the “Population Tubulin-Different-Phenotype (%)” value [8] was 91% and 95% and the “Total Cell Count” value [8] was 1717 and 1126.
